ALR H2O2 inh – inhibitors of human sulfhydryl oxidase ALR. P55789. purified ALR, DTT oxidation, H2O2 HRP-luminol luminescence. inhibition, % (no concentration beside the values). 290,000 compounds, 3.8% hits. AID 485317;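 active = mean replicate inhibition above about 79%, with every replicate also reaching it, limit read from the data; inconclusive = only one of the two criteria met; inactive = mean below limit and not every replicate reaching it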
ATG4B inh – ATG4B (human) cysteine protease inhibition. inhibition, % at 8.33 µM. ATG4B cleavage of LC3-PLA2, NBD-HPC fluorescence, 1 h. 340,000 compounds, 0.51% hits; in the data active = inhibition above about 40%
Target sequence (Q9Y4P1 whole entry, looked up): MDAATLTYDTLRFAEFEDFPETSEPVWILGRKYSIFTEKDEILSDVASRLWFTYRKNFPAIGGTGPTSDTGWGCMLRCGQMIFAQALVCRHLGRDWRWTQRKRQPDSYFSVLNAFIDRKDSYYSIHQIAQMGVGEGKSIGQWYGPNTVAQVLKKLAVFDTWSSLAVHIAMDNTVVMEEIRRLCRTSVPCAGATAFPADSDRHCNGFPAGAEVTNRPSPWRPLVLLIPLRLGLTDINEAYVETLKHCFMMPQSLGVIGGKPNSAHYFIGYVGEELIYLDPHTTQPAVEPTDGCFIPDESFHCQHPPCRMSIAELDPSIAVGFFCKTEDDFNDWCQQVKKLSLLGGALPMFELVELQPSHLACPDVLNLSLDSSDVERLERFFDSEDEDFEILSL
UCH37 DUB inh – blocks the human deubiquitinase UCH37; Q9Y5K5; purified proteasome/UCH37, Ub-AMC cleavage fluorescence; inhibition, % (concentration not given with the values); 330,000 compounds, 0.33% hits;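 active = mean inhibition over replicate wells above about 20%, limit read from the data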;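 note: 0% = compound-free wells with enzyme and 100% = wells lacking proteasome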
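Schedule: 30 min plus 25 min, room temperature / Material: human UCH37 within purified proteasomes / Technique: AMC fluorescence intensity at 355/460 nm / Buffer or medium: pH 7.4 Tris-HCl (50 mM) with ovalbumin, ATP-MgCl2, DTT / Controls: wells without proteasome as full block, compound-free enzyme plus substrate as uninhibited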
NALP1 inh – NALP1 inhibition; 280,000 compounds, 0.61% hits; S. cerevisiae NALP1/ASC/caspase-1 growth, X-gal OD620, 72 h; inhibition, % at 10 µM; in the data active = inhibition mostly above about 24%, no sharp cut-off; inactive = mostly below about 32%
NLRP3 yeast inh – inhibitors of NALP3 inflammasome in yeast; inhibition, % at 10 µM; AID 2825; Yeast reconstituted NLRP3/ASC/caspase-1, beta-gal luminescence, 24 h; 330,000 compounds, 0.39% hits;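 active = inhibition of 50% or more; inactive = inhibition below 50%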;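 note: plate controls were induced DMSO wells for no effect and uninduced yeast grown without galactose for full effect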
Calb FLC – C. albicans growth modulation with fluconazole. C. albicans CaCi-2 (fluconazole-resistant clinical isolate) + fluconazole, Alamar Blue growth, 48 h. growth inhibition, % (concentration not given with the values). 300,000 compounds, 0.57% hits;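 active = growth inhibition above about 58% in most replicates, limit read from the data, passing the limit was not always enough; inconclusive = exactly half the replicates above a set limit; inactive = most replicates below a set limit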;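 note: all wells also contain fluconazole at 8 µg/ml as a sub-toxic cotreatment; 0% = median of DMSO wells and 100% = median of geldanamycin control wells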
* marks the source's active call; other numbers are inactive results; i = inactive; u = inconclusive; x = no result given; ! = not active in a repeat. Rows were chosen to be rich in hits. Some 4.8% of all compounds tested hit in one or more screens of this group.

SMILES | ALR H2O2 inh | ATG4B inh | UCH37 DUB inh | NALP1 inh | NLRP3 yeast inh | Calb FLC
COc1ccc(/C=N/NC(=O)c2cccnc2)cc1O | 88* | -7 | x | 9 | 4 | -23
O=C(N/N=C/c1cccnc1)c1cc(O)c(O)c(O)c1 | 97* | 0 | x | -1 | 7 | 12
CC(=O)N1[C@H](Cc2ccccc2)C=C[C@]1(C)C(=O)NCCc1c[nH]c2ccccc12 | 99* | 2 | 2 | 34 | 24 | 9
CCOc1ccc(-c2cc(C(=O)NN=C(C)c3cccnc3)c3ccccc3n2)cc1 | x | x | -43 | x | x | x
Clc1cccc(OCCN2CCN(CCOc3cccc(Cl)c3)CC2)c1 | x | -4 | x | 64* | 40 | -32
Cc1cccc(CCN2C(N(C)C)=NC[C@@H]2CC(C)C)c1 | -34 | -3 | 33* | x | 14 | x
C1CCCCCC2(CCCCC1)OCC(CN1CCOCC1)O2 (configuration not stated) | x | 18 | 5 | 54* | 36 | 9
COc1cc(C=NNc2nc3ccccc3[nH]c2=O)ccc1O | x | x | 1 | x | x | x
CC1(CCc2ccccc2)NC(=S)N(c2ccccc2)N1 (configuration not stated) | 99* | -5 | -1 | 25 | x | 15
Cc1cc(N2C(=O)C=CC2=O)c([N+](=O)[O-])cc1C | 20 | -11 | 1 | 64* | -25 | x
CCOc1c(Cl)cc(C=NO)cc1OC | x | x | 5 | x | x | x
O=C(O)c1ccc(N=c2oc3cc(O)ccc3cc2C(=O)NCc2ccccc2)cc1 | 90* | -17 | -30 | 7 | 28 | -5
CN(C)C(=O)C(=O)c1c(-c2ccccc2)cc2ccccn12 | 1 | 3 | 7 | 37 | 18 | 1
COc1ccc(N2CCN(S(=O)(=O)c3cccc4cccnc34)CC2)cc1 | 78* | -12 | 7 | -2 | 10 | 5
COc1ccc(C=NNC(=O)c2ccncc2)cc1COc1ccc(NC(C)=O)cc1 | x | x | 8 | x | x | x
O=C(CSc1ccccc1)N1CCc2ccccc21 | -11 | -3 | 2 | -8 | 40 | -8
CCS(=O)(=O)Nc1ccc(NC(C)=O)cc1 | -6 | -7 | -2 | 36* | 10 | -8
Cc1ccc(C=NN2C(=O)C3C(C2=O)C2C=CC3C23CC3)o1 (configuration not stated) | x | x | 4 | x | x | x
NC(=S)NN=Cc1c[nH]c2ccccc12 | x | x | 7 | x | x | x
Cc1ccc(-n2nnnc2SCC(=O)NC2CCCc3ccccc32)c(C)c1 (configuration not stated) | x | 38 | -2 | 32 | 5 | 3
COc1ccc(NC(=O)CSc2nccn2-c2cccc(OC)c2)cc1 | 98* | -11 | 1 | -14 | 20 | -37
O=C(Cc1c(F)cccc1Cl)NN=Cc1cccnc1 | x | x | 4 | x | x | x
Cn1cc(C(=O)NN=Cc2ccc(Br)c([N+](=O)[O-])c2)c2ccccc21 | x | x | 5 | x | x | x
Cc1cc(C)nc(SCc2ccc(C(=O)NN=Cc3ccco3)cc2)n1 | x | x | 3 | x | x | x
CCOC(=O)C(=NNc1ccccc1[N+](=O)[O-])c1csc(N)n1 | x | x | 5 | x | x | x
SMILES | ALR H2O2 inh | ATG4B inh | UCH37 DUB inh | NALP1 inh | NLRP3 yeast inh | Calb FLC
COc1cc(/C=C/C(=O)OCC(=O)Nc2ccc3c(c2)OCCO3)ccc1O | 81* | -15 | -10 | 27 | 22 | -27
Nc1nonc1-n1nnc(C(=O)N/N=C/c2cc(Br)ccc2O)c1CNc1ccccc1 | 1 | 3 | x | -11 | 13 | 88*
NC(=O)Cc1nc(-c2ccc(Br)cc2)cs1 | 0 | 27 | 1 | 36 | 22 | -26
Cc1ccc(C=NNC(=O)c2ccc(NC(=O)c3ccccc3Cl)cc2)o1 | x | x | -39 | x | x | x
COc1ccc(C2CC(c3ccccc3)=NN2c2ccc(Cl)c(C(=O)O)c2)cc1 (configuration not stated) | 98* | 17 | i | 8 | -2 | 42
Cn1c(=O)[nH]c(=O)c2c1nc(Br)n2CCCSc1nc2ccccc2o1 | 98* | 0 | 2 | -4 | 9 | 14
CC(C)Sc1nc(N2CCOCC2)c2c(c1C#N)CC(C)(C)SC2 | -4 | 4 | 3 | 36* | 4 | -2
CC(=NNC(=O)Nc1ccccc1)c1ccc(C)cc1 | x | x | 2 | x | x | x
